Assay results from ChEMBL document CHEMBL1134631 (J Med Chem, 2001).

What was measured:
Assay type in all cases: functional
[1] = Antiaggregatory effect against arachidonic acid induced platelet aggregation from the human platelet rich plasma(PRP) in the presence of oxyhemoglobin (HbO2)
Procedure, shortened: (§1)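 Human citrated blood spun at 200g for 20 min to give PRP. Compound or DMSO (maximum 0.5%) added 10 min before arachidonic acid (0.5-1 mM, chosen to give 85-95% of maximal aggregation). Oxyhaemoglobin 40 µM final added 12 min before the activator. Light transmission read for 5 min at 37 °C with stirring. […] Mean ± SEM, n = 5.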

[2] = species: Homo sapiens; assay: Percent ibuprofen detected after 2 hr incubation in acidic medium (pH=1) […]
Procedure, shortened: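 Compound (0.25 mM) in acetonitrile added to HCl solution at pH 1, 37 °C, incubated 2 h.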

[3] = species: Homo sapiens; assay: Percent ibuprofen detected after 6 hr incubation in human plasma.
Procedure, shortened: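 Compound (0.0438 µmol) in 5 µL acetonitrile added to 495 µL human plasma at 37 °C and incubated 6 h. Diluted with acetonitrile containing 0.1% TFA and centrifuged (9600g, 15 min). […] Expressed as %, mean ± SEM.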

[4] = tested on: Rattus norvegicus; assay: Percent inhibition of paw volume increase in carrageenan-induced rat after a dose of 120 mg/kg was administered and observed after 4 hours of incubation
[5] = species: Homo sapiens; assay: Compound was evaluated for nitric oxide release (stimulate nitric oxide synthase) in human plasma
[6] = tested on: Rattus norvegicus; assay: Alcerogenic property after intragastric administration to conscious rats for 6 hrs
Procedure, shortened: (§2)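 Male Wistar rats (180-200 g), fasted 24 h with water allowed, groups of n = 6. […] Killed 6 h after dosing. Stomachs opened along the lesser curvature and examined under a stereomicroscope. Each haemorrhagic lesion was scored by greatest length (<1 mm = 1; 1-2 mm = 2; >2 mm = length in mm). Summed as lesion index, mean ± SEM.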

[7] = tested on: Rattus norvegicus; assay: Percent inhibition of paw volume increase in carrageenan-induced rat after a dose of 120 mg/kg was administered and observed after 6 hours of incubation
[8] = tested on: Rattus norvegicus; assay: Percent inhibition of paw volume increase in carrageenan-induced rat after a dose of 40 mg/kg was administered and observed after 6 hours of incubation
[9] = tested on: Rattus norvegicus; assay: Percent inhibition of paw volume increase in carrageenan-induced rat after a dose of 40 mg/kg was administered and observed after 4 hours of incubation
[10] = tested on: Rattus norvegicus; assay: Ulcerogenic property after intragastric administration to conscious rats for 6 hrs; procedure, shortened: as §2
[11] = tested on: Rattus norvegicus; assay: Ulcerogenic property after intragastric administration to conscious rats after 6 hours of incubation; procedure, shortened: as §2
[12] = Antiaggregatory effect against arachidonic acid induced platelet aggregation from the human platelet rich plasma(PRP) in the presence of oxyheamoglobin(HbO2, 40 uM); procedure, shortened: as §1

Row | Compound | IC50 [1] | Ibuprofen [2] | Ibuprofen [3] | inhibition in vivo at 120 mg/kg [4] | NO2- (mol/mol) [5] | Lesion index [6] | inhibition in vivo at 120 mg/kg [7] | inhibition in vivo at 40 mg/kg [8] | inhibition in vivo at 40 mg/kg [9] | Lesion index [10] | Lesion index [11] | IC50 [12]
1 | CC(C)Cc1ccc(C(C)C(=O)OCCCO[N+](=O)[O-])cc1 (stereo not given) | 57.5 µM | 22.3% | 27.1% | 41.8% | 3.2% | 0.7 mm | 40% |  |  |  |  | 
2 | CCCOC(=O)C(C)c1ccc(CC(C)C)cc1 (stereo not given) |  | 11.7% | 22.9% |  |  |  |  | 49.6% | 37.6% | 3.8 mm |  | 
3 | CC(C)Cc1ccc(C(C)C(=O)OCCCOc2no[n+]([O-])c2S(=O)(=O)c2ccccc2)cc1 (stereo not given) |  | 12.9% | 46.8% |  | 34.7% |  |  | 41.5% | 37.4% |  | 0 mm | 2.69 µM
4 | CC(C)Cc1ccc(C(C)C(=O)OCCCOc2nonc2Sc2ccccc2)cc1 (stereo not given) |  | 6.1% | 8.9% | 48.3% |  |  | 54.4% |  |  | 1.3 mm |  | 
5 | CC(C)Cc1ccc(C(C)C(=O)OCCCOc2no[n+]([O-])c2Sc2ccccc2)cc1 (stereo not given) |  | 6.5% | 35.6% | 40.7% | 9.5% |  | 36.2% |  |  | 0 mm |  | 
6 | CC(C)Cc1ccc(C(C)C(=O)OCCCOc2nonc2S(=O)(=O)c2ccccc2)cc1 (stereo not given) |  | 13% | 26% |  |  |  |  | 63.3% | 52.8% | 5.7 mm |  | 
